Screening data: PubChem BioAssay, several laboratories
Shown is part of a subset that was picked to be rich in hits.
TRPML3 ag = human TRPML3 channel agonists, primary screen, cell-based, HEK293 TRPML3-YFP, Fluo-8 calcium fluorescence, 3 µM | 100% = the carbachol control signal | 220,000 tested, 0.29% active | AID 1448, 2008 | activation, % at 3 µM | Mucolipin-3 (Homo sapiens), Q8TDD5;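 active means activation above its plate's cutoff, the mean activation of the plate's test wells plus 3 SD, cut at about 12% in these data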;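 further: 0% = DMSO only wells and 100% = carbachol wells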
Target sequence (Q8TDD5 whole entry, looked up): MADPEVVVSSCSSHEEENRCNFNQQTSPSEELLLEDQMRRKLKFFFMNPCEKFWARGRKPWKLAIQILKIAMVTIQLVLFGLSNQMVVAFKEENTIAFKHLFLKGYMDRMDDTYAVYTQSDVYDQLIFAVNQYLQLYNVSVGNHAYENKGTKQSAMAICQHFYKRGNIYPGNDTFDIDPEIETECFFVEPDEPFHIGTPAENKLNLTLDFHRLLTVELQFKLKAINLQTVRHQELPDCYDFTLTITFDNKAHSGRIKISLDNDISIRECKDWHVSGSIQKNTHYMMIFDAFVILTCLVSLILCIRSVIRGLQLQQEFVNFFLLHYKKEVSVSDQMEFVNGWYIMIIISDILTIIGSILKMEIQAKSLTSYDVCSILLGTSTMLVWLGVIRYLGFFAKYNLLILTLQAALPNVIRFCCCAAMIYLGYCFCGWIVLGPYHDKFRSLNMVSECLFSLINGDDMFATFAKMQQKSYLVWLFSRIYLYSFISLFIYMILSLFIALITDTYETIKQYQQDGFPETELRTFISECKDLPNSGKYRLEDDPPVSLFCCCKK
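system = HEK293 cells stably carrying human TRPML3-YFP | doses = one concentration, 3 µM nominal, 0.3% DMSO | timing = dye loading 1 h 37 °C then 30 min ambient, 125 s read | detection = Fluo-8 calcium dye fluorescence, ex 470-495, em 515-575 nm | benchmarks = high control carbachol 87 µM, low control DMSO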
ABCG2 block = ABCG2 efflux pump inhibitors, primary screen, multiplex with ABCB1, IgMXP3 cells, flow cytometry; JC-1 efflux; inhibition, % at 6.6 µM; 190,000 tested, 0.1% active;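 active means inhibition above 80%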;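 further: 0% = DMSO and 100% = nicardipine control wells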
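System: two drug-resistant human cell lines, ABCG2 and ABCB1; controls: nicardipine high and DMSO low controls; times: 10 min exposure at 25 °C with rotation, no wash; detection: flow cytometry of retained JC-1 fluorescence; read-out basis: percent efflux inhibition, scaled nicardipine 100% to DMSO 0%; doses: one concentration, 6.6 µM final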
ROMK mod = ROMK potassium channel modulators, primary screen, cell-based, thallium flux, MLSMR library; 130,000 tested, 2% active; AID 1918, 2009; B-score at 10 µM; Tet-inducible ROMK, thallium flux fluorescence; actives lie on both sides; ATP-sensitive inward rectifier potassium channel 1 (Homo sapiens), P48048;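 active means signal ratio slope over the read window, or its plate-corrected B-score, at least 3 SD from the plate mean, either direction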;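 further: B-score of the F/F0 ratio slope over 7 to 12 s after thallium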
Calb biofilm kill = clotrimazole potentiators killing C. albicans biofilm, primary screen, 4-compound mixtures | 120,000 tested, 0.02% active | inhibition, % at 7.6 µM | C. albicans biofilm persisters + clotrimazole, fluorescence viability; primary screen in compound mixtures of four per well;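 further: compounds exposed to preformed 24 h biofilms for 48 h; 0% = untreated biofilm control and 100% = clotrimazole plus chlorhexidine kill blank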
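Test system: C. albicans CAF4-2 wild-type biofilms; buffer or medium: RPMI/MOPS medium, pH 7.0; schedule: 24 h biofilm formation, then 48 h compound exposure, 37 °C; detection: Alamar Blue fluorescence; measure: percent inhibition of biofilm viability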
ABCB1 block = ABCB1 efflux pump inhibitors, primary screen, cell-based, multiplex, flow cytometry, ABCG2 counter-screen. inhibition, % at 6.6 µM. 190,000 tested, 0.067% active. CCRF-Adr cells, JC-1 efflux. AID 1326, 2008; in the data active means inhibition above about 40%;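 further: 0% = vehicle and 100% = reference inhibitor; higher value means more JC-1 retained so stronger ABCB1 efflux block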
TRPN1 ag = zebrafish TRPN1 channel agonists, primary screen, cell-based, HEK293, calcium fluorescence | 220,000 tested, 0.18% active | HEK293 zebrafish TRPN1-YFP, Fluo-8 calcium fluorescence; 100% = response to 87 µM carbachol | transient receptor potential cation channel N1 (TRPN1/NompC), Danio rerio | activation, % at 3 µM;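 active means activation above its plate's cutoff, the mean activation of test wells on that plate plus 3 SD, cut at about 19% in these data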;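 further: 0% = DMSO alone and 100% = 87 µM carbachol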
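System: zebrafish TRPN1-YFP in HEK293 cells / Dosing: 3 µM single point / Timing: dye loading 1 h at 37 °C, then 30 min room temperature / Signal: Fluo-8 calcium fluorescence, excitation 470-495 nm, emission 515-575 nm / Read-out basis: percent activation from peak over basal fluorescence ratio, control-normalized / Control set: high carbachol 87 µM, low DMSO alone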
ROMK hit retest = ROMK channel modulator hit retest, confirmation, cell-based, thallium flux, duplicate, resupplied hits. shares compounds with ROMK mod. normalized thallium flux (F/F0 slope) at 10 µM. fluorescence ratio; stronger effect = lower value. 3,000 tested, 54% active;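 active means Flux at 10 µM at least 3 SD below or above vehicle control mean in one or both replicates; inconclusive means no clear call, values can overlap the other calls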
The depositor's hits bear a star; ? = inconclusive; . = no result shown.

SMILES	TRPML3 ag	ABCG2 block	ROMK mod	Calb biofilm kill	ABCB1 block	TRPN1 ag	ROMK hit retest
COC(=O)c1ccc(NC(=O)C2CC(=O)OC2c2ccccc2)cc1 (centres undefined)	1	.	.	30	.	2	0.072
Cc1noc(C)c1COc1ccc(CC(=O)NC2CCCCCC2)cc1	2	0	-0.5	-10	0	4	.
O=C(c1ccc(Br)cc1)N(c1ccccn1)C1CCCCC1	1	.	.	20	.	0	.
O=c1c(Cc2ccccc2)c(O)c2cccc3c4c(n1c23)CCCC4	0	.	3.8*	13	.	0	?
Cc1ccc(S(=O)(=O)N(C)c2ccc(N)cc2)cc1	0	1	.	.	0	0	.
CNc1nc2cccnc2s1	0	.	0.68	25	.	1	.
O=C(O)CC(CNS(=O)(=O)c1ccccc1)c1ccccc1 (centres undefined)	0	0	.	.	0	0	?
CC(=O)c1ccc(S(=O)(=O)N2CCN(C)CC2)cc1	0	1	0.97	18	0	0	.
O=C1c2ccccc2C(=O)N1CCCn1c(=O)oc2ccccc21	1	2	0.79*	.	0	-1	0.08
O=C(NCCc1c[nH]c2ccccc12)c1cnccn1	0	0	0.15	6	0	1	.
COc1cc(/C=C2\C(=N)N3N=CSC3=NC2=O)cc(Br)c1OC(=O)c1ccco1	-1	4	-10*	22	33	-1	0.032*
CC(=O)C(Sc1ncnc2c1nnn2-c1ccc(F)cc1)C(=O)N(C)C (centres undefined)	1	0	.	.	0	-1	0.073
C=CCn1c(=O)/c(=C/c2ccc(O)cc2)s/c1=C(/C#N)c1nnc2n1CCCCC2	1	1	-1.1*	.	0	1	0.053*
O=c1c2ccccc2c(C=NCc2ccccn2)c(O)n1-c1ccccc1	1	12	.	17	1	2	0.088
O=C(NCC1CCCO1)c1ccc2c(=O)n(-c3ccccc3)c(=S)[nH]c2c1 (centres undefined)	1	0	0.3	10	0	0	.
CCN(CC)c1ccc(C=N/C(C#N)=C(\N)C#N)cc1	0	1	.	.	0	1	?
CCOC(=O)CCCOC(=O)c1ccc(S(=O)(=O)N(C)C)cc1	1	-1	.	.	-1	1	0.08
COc1ccc(C(C[N+](=O)[O-])C2(c3ccc(OC)c(OC)c3)C(=O)c3ccccc3C2=O)cc1 (centres undefined)	3	41	-5.1*	3	12	0	?
Cc1cccc(-n2c(SCc3ccc(C#N)cc3)nnc2-c2c[nH]c3ccccc23)c1	0	9	0.41	19	.	0	.
CN1C(=O)S/C(=C\c2ccccc2OCc2ccc(C(=O)O)cc2)C1=O	1	30	-0.072	10	1	2	.
COc1cc(/C=N/NC(=O)c2cccc([N+](=O)[O-])c2)ccc1OCc1ccccc1	0	2	.	.	0	1	.
COc1ccc2cc(Br)ccc2c1CC(=O)NC1CC(C)(C)NC(C)(C)C1	1	0	-2.9*	.	0	1	0.067*
CCCc1cc(C(=O)Nc2ccc(F)cc2F)no1	0	12	.	.	1	0	.
O=c1[nH]c2ccccc2nc1/C=C(\O)c1cccs1	5	4	-2.5*	14	3	11	0.045*
CC(C)(C)CC(=O)NCCCCCCNC(=O)CC(C)(C)C	1	0	0.29	4	0	1	.
SMILES	TRPML3 ag	ABCG2 block	ROMK mod	Calb biofilm kill	ABCB1 block	TRPN1 ag	ROMK hit retest
Cc1ccc(NC(=O)C(=O)Nc2ccc(C)cn2)nc1	1	0	0.98	14	0	0	.
Cc1ccc(/C=C2\SC(=S)N(CCCC(=O)Nc3ccccn3)C2=O)cc1	1	1	.	.	0	0	0.074
N#C/C(=C/c1ccccc1[N+](=O)[O-])C(=O)NCc1ccco1	0	1	-2.4*	22	0	1	0.045*
Cc1c(CN2CCC(CO)(Cc3ccccc3)CC2)c2ccccc2n1C	1	4	-2.4*	29	2	1	0.06*
Cc1ccc(OCc2nnc(SCC(=O)C(C)(C)C)n2Cc2ccco2)cc1	0	5	-3.6*	.	2	-2	0.075
COC(=O)[C@@]1(Cc2ccc(F)cc2)[C@H]2c3cc(C(=O)N(C)C)n(Cc4ccc(OC)c(OC)c4)c3C[C@H]2CN1C(=O)c1ccccc1	1	0	-3.5*	13	9	5	0.057*
O=C(C1=C(O)C(=O)N(CCc2ccccc2)C1c1ccncc1)c1cc2ccccc2o1 (centres undefined)	-1	1	0.04	4	1	-1	.
COc1ccc(CCNC(=O)COc2ccc(-c3ccc(C#N)cc3)cc2)cc1	0	10	.	21	0	1	.
CCCCCc1cc(=O)oc2c(C(CCN3CCCC3)c3ccc(N(C)C)cc3)c(OC)cc(OC)c12 (centres undefined)	.	.	.	18	.	.	?
COC(=O)Cc1[nH]n(-c2ccccc2)c(=O)c1C=Nc1ccc(C)cc1	-1	.	.	31	.	-1	.
CCOC(=O)C1(CCCc2ccccc2)CCN(C2CCN(C(C)=O)CC2)CC1	1	0	-0.035	6	2	2	.
COc1ccc(-c2cc(C(=O)Nc3c(C)n(C)n(-c4ccccc4)c3=O)no2)cc1OC	0	6	0.12	17	0	1	.
Cc1ccc(SC(C)c2nc(-c3ccncc3)no2)cc1 (centres undefined)	-1	3	-3.1*	.	0	1	0.067*
CCc1cccc(CC)c1NC(=O)CN1C2CCCC1CC(NC(=O)Nc1cccc(OC)c1)C2 (centres undefined)	-1	14	-4*	6	2	-2	?
C(#Cc1ccccc1)C[N+]1(CC#Cc2cccc3ccccc23)CCOCC1	1	-1	-2.4*	45*	0	0	0.068*
O=c1[nH]c(C(Cl)Cl)nc2sc3c(c12)CCN(Cc1ccccc1)C3	0	-2	-1.1	-1	1	0	.
